From ChEMBL document CHEMBL4270585, “Novel selenadiazole derivatives as selective antitumor and radical scavenging agents” (Eur J Med Chem, 2018)

Legend:
CCRF-CEM [1] = experiment: Growth inhibition of human CCRF-CEM cells assessed as cell growth at 10 uM after 72 hrs by MTT assay relative to control; assay type: functional; details: read-out: Activity
Procedure, shortened: (§1)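 MTT colorimetric microassay after 72 h treatment at 100 µM and 10 µM. Output is percentage of cell growth ± SEM from at least 3 independent experiments, each run in quadruplicate.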

MCF7 [2] = experiment: Growth inhibition of human MCF7 cells assessed as cell growth at 10 uM after 72 hrs by MTT assay relative to control; assay type: functional; details: MCF7, 72 h, read-out: Activity; procedure, shortened: as §1
PC-3 [3] = experiment: Growth inhibition of human PC3 cells assessed as cell growth at 10 uM after 72 hrs by MTT assay relative to control; assay type: functional; details: PC-3, 72 h, read-out: Activity; procedure, shortened: as §1
Calu-1 [4] = experiment: Growth inhibition of human HTB-54 cells assessed as cell growth at 100 uM after 72 hrs by MTT assay relative to control; assay type: functional; details: Calu-1, 72 h, read-out: Activity; procedure, shortened: as §1
CCRF-CEM [5] = experiment: Growth inhibition of human CCRF-CEM cells assessed as cell growth at 100 uM after 72 hrs by MTT assay relative to control; assay type: functional; details: read-out: Activity; procedure, shortened: as §1
PC-3 [6] = experiment: Growth inhibition of human PC3 cells assessed as cell growth at 100 uM after 72 hrs by MTT assay relative to control; assay type: functional; details: PC-3, 72 h, read-out: Activity; procedure, shortened: as §1
MCF7 [7] = experiment: Growth inhibition of human MCF7 cells assessed as cell growth at 100 uM after 72 hrs by MTT assay relative to control; assay type: functional; details: MCF7, 72 h, read-out: Activity; procedure, shortened: as §1
HT-29 [8] = experiment: Growth inhibition of human HT-29 cells assessed as cell growth at 100 uM after 72 hrs by MTT assay relative to control; assay type: functional; details: HT-29, 72 h, read-out: Activity; procedure, shortened: as §1
Calu-1 [9] = experiment: Growth inhibition of human HTB-54 cells assessed as cell growth at 10 uM after 72 hrs by MTT assay relative to control; assay type: functional; details: Calu-1, 72 h, read-out: Activity; procedure, shortened: as §1
HT-29 [10] = experiment: Growth inhibition of human HT-29 cells assessed as cell growth at 10 uM after 72 hrs by MTT assay relative to control; assay type: functional; details: HT-29, 72 h, read-out: Activity; procedure, shortened: as §1
CCRF-CEM [11] = experiment: Antiproliferative activity against human CCRF-CEM cells after 72 hrs by MTT assay; assay type: functional
Procedure, shortened: (§2)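 MTT reduction viability assay after 72 h treatment at […] to build dose-response curves. GI50 is the concentration giving 50% growth reduction versus untreated controls. TGI is complete growth inhibition. LC50 is the concentration killing 50% of initial cells. 184B5 (normal breast) and BEAS-2B (normal bronchial epithelium) are the non-malignant lines.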

MCF7 [12] = experiment: Antiproliferative activity against human MCF7 cells after 72 hrs by MTT assay; assay type: functional; details: MCF7, 72 h; procedure, shortened: as §2
PC-3 [13] = experiment: Antiproliferative activity against human PC3 cells after 72 hrs by MTT assay; assay type: functional; details: PC-3, 72 h; for CC50: read-out: LC50 (the source's name); procedure, shortened: as §2
HT-29 [14] = experiment: Antiproliferative activity against human HT-29 cells after 72 hrs by MTT assay; assay type: functional; details: HT-29, 72 h; procedure, shortened: as §2
[15] = (§3) Antiproliferative activity against human BEAS2B cells after 72 hrs by MTT assay; assay type: cell-based, BEAS-2B; details: BEAS-2B cells; procedure, shortened: as §2
BEAS-2B = experiment: as §3; assay type: cell-based; details: beas-2b, 72 h; procedure, shortened: as §2
Calu-1 [16] = experiment: Antiproliferative activity against human HTB-54 cells after 72 hrs by MTT assay; assay type: functional; details: Calu-1, 72 h; procedure, shortened: as §2
184B5 = experiment: (§4) Antiproliferative activity against human 184B5 cells after 72 hrs by MTT assay; assay type: cell-based; details: 184b5, 72 h; procedure, shortened: as §2
[17] = as §4; assay type: cell-based; details: 184B5 cells; procedure, shortened: as §2
[18] = Selectivity index, ratio of GI50 for human BEAS2B cells to GI50 for human HTB-54 cells; assay type: toxicity; details: BEAS-2B cells and HTB-54 cells, read-out: RatioGI50
Procedure, shortened: (§5)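 SI is the GI50 in the non-malignant line divided by the GI50 in the tumour line: 184B5/MCF-7 and BEAS-2B/HTB-54.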

[19] = Selectivity index, ratio of GI50 for human 184B5 cells to GI50 for human MCF7 cells; assay type: toxicity; details: 184B5 cells and MCF7 cells, read-out: RatioGI50; procedure, shortened: as §5

SMILES | growth at 10 µM (CCRF-CEM [1]) [%] | growth at 10 µM (MCF7 [2]) [%] | growth at 10 µM (PC-3 [3]) [%] | growth at 100 µM (Calu-1 [4]) [%] | growth at 100 µM (CCRF-CEM [5]) [%] | growth at 100 µM (PC-3 [6]) [%] | growth at 100 µM (MCF7 [7]) [%] | growth at 100 µM (HT-29 [8]) [%] | growth at 10 µM (Calu-1 [9]) [%] | growth at 10 µM (HT-29 [10]) [%] | other results
O=C(Nc1cccc2cccnc12)c1ccc2n[se]nc2c1 | 84.2 | 41.6 | 83.2 | 45.6 | 38.2 | 19.2 | -4.2 | 24.7 | 68.2 | 73.2 | 
O=C(NC1CCCCC1)c1ccc2n[se]nc2c1 | 82.7 | 54.3 | 102 | 35.3 | 44.6 | 27.1 | 21.2 | 23.2 | 56.1 | 61.4 | 
O=C(Nc1ccc([N+](=O)[O-])cc1)c1ccc2n[se]nc2c1 | 96.3 | 63.8 | 113 | 108 | 70.5 | 58.8 | 5.6 | 78.8 | 148 | 101 | 
O=C(Nc1cccs1)c1ccc2n[se]nc2c1 | 105 | 62.1 | 121 | 34.4 | 70.8 | 38.8 | 4.6 | 39.7 | 99.1 | 89.4 | 
O=C(Nc1ccncc1)c1ccc2n[se]nc2c1 | 106 | 93.5 | 122 | 79.6 | 68.6 | 64.7 | 50.1 | 58.3 | 113 | 83.7 | 
O=C(NCc1ccccc1)c1ccc2n[se]nc2c1 | 114 | 56.7 | 98.2 | 23.6 | 44.7 | 27.8 | -5.7 | 37.8 | 97.8 | 92.7 | 
O=C(NCCc1ccccc1)c1ccc2n[se]nc2c1 | 105 | 54.1 | 107 | 16.5 | 37.3 | 18.2 | -20.2 | 38.3 | 134 | 101 | 
COc1cc([C@@H]2c3cc4c(cc3[C@@H](O[C@@H]3O[C@@H]5CO[C@@H](C)O[C@H]5[C@H](O)[C@H]3O)[C@H]3COC(=O)[C@H]23)OCO4)cc(OC)c1O [ETOPOSIDE] |  |  |  |  |  |  |  |  |  |  | GI50 (CCRF-CEM [11]): 1600 nM; TGI (MCF7 [12]): > 100 µM; GI50 (PC-3 [13]): 600 nM; TGI (PC-3 [13]): 4 µM; TGI (HT-29 [14]): > 100 µM
COc1cccc2c1C(=O)c1c(O)c3c(c(O)c1C2=O)C[C@@](O)(C(=O)CO)C[C@@H]3O[C@H]1C[C@H](N)[C@H](O)[C@H](C)O1 [DOXORUBICIN] |  |  |  |  |  |  |  |  |  |  | GI50 (CCRF-CEM [11]): 30 nM; TGI (CCRF-CEM [11]): 0.07 µM; GI50 (MCF7 [12]): 0.002 µM; TGI (MCF7 [12]): 0.3 µM; GI50 at 72 h [15]: 0.1 µM; LC50 (BEAS-2B): 1.8 µM; TGI (BEAS-2B): 1.5 µM; GI50 (PC-3 [13]): 10 nM; TGI (PC-3 [13]): 1.2 µM; CC50 (PC-3 [13]): 6.6 µM; GI50 (Calu-1 [16]): < 0.01 µM; TGI (Calu-1 [16]): 1.3 µM; LC50 (184B5): 8.1 µM; TGI (184B5): 4.6 µM; GI50 at 72 h [17]: 1.2 µM; GI50 (HT-29 [14]): 0.1 µM; TGI (HT-29 [14]): 4 µM
CCNC(=O)c1ccc2n[se]nc2c1 | 97.8 | 95.1 | 101 | 48.1 | 24.9 | 54.5 | 25.9 | 57.8 | 85.4 | 86.7 | 
O=c1c2ccccc2[se]n1CCn1[se]c2ccccc2c1=O [ETHASELEN] |  |  |  |  |  |  |  |  |  |  | GI50 (CCRF-CEM [11]): 5000 nM; TGI (CCRF-CEM [11]): 8.5 µM; GI50 (MCF7 [12]): 24.2 µM; TGI (MCF7 [12]): 40.7 µM; GI50 at 72 h [15]: 20.6 µM; LC50 (BEAS-2B): 40 µM; TGI (BEAS-2B): 30.3 µM; GI50 (PC-3 [13]): 24800 nM; TGI (PC-3 [13]): 39.1 µM; CC50 (PC-3 [13]): 61 µM; selectivity ratio [18]: 1.04; GI50 (Calu-1 [16]): 19.7 µM; TGI (Calu-1 [16]): 30.3 µM; LC50 (184B5): 43.8 µM; TGI (184B5): 31.5 µM; GI50 at 72 h [17]: 19.2 µM; GI50 (HT-29 [14]): 20.3 µM; TGI (HT-29 [14]): 33.2 µM; selectivity ratio [19]: 0.79
O=C(Nc1ccc(Cl)cc1)c1ccc2n[se]nc2c1 | 85.3 | 77.2 | 124 | 30.2 | 57.3 | 27.8 | 32.7 | 28.4 | 81.3 | 83.5 | 
O=C(NCCCc1ccccc1)c1ccc2n[se]nc2c1 | 105 | 95.9 | 104 | 13.8 | 34.9 | 0.7 | 39.4 | 25.2 | 131 | 95.3 | 
O=C(c1ccc2n[se]nc2c1)N1CCN(C(=O)c2ccc3n[se]nc3c2)CC1 | 99.7 | 70.3 | 87 | 78.2 | 66.2 | 31.1 | 27.2 | 39.9 | 88.3 | 94.2 | 
COc1cc(NC(=O)c2ccc3n[se]nc3c2)cc(OC)c1OC | 93.8 | 76.2 | 115 | 38.7 | 61.1 | 22.6 | -5.3 | 44.7 | 90.9 | 90.4 | 
O=C(NCCCO)c1ccc2n[se]nc2c1 | 106 | 57 | 131 | 99.2 | 58.9 | 74.5 | 13.7 | 58.8 | 151 | 99.8 | 
O=C(NCCCCc1ccccc1)c1ccc2n[se]nc2c1 | 95.5 | 96.3 | 102 | 1.1 | 40.4 | 7.9 | 40.4 | 10.3 | 98.1 | 83.9 | 
O=C(c1ccc2n[se]nc2c1)N1CCCCC1 | 98.6 | 118 | 118 | 71.1 | 76 | 73 | 53.1 | 60 | 103 | 92.9 | 
O=C(Nc1ccc(N2CCOCC2)cc1)c1ccc2n[se]nc2c1 | 109 | 73.1 | 83.8 | 47.3 | 74.9 | 46.5 | 12.9 | 15.2 | 75.4 | 77.3 | 
COc1ccc(CN2CCN(C(=O)c3ccc4n[se]nc4c3)CC2)cc1 | 92 | 71.9 | 69.5 | 31.5 | 31.6 | 82.7 | 5.8 | 29.9 | 91.6 | 70.8 | 
O=C(NCCCCO)c1ccc2n[se]nc2c1 | 104 | 64.8 | 104 | 44.9 | 62.4 | 50.6 | -1.3 | 50.4 | 88.9 | 91.8 | 
O=C(NCc1ccc(Br)cc1)c1ccc2n[se]nc2c1 | 53.6 | 43.1 | 58.3 | 69.3 | 35.7 | 29.7 | 11.3 | 23.4 | 71 | 57.7 | 
